Activity calls are given as the source filed them. No cut-off for these calls is given here.
What was measured:
HeLa S3 [1] = test: Induction of apoptosis in human HeLaS3 cells assessed as cleaved caspase-3 at 5 times IC50 by Western blot method; format: functional, cell-based
Method in brief: (§1)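 HeLa S-3 cells treated for 24 h at 5-fold the IC50, alongside non-treated controls. Cells lysed in RIPA buffer (pH 8.0) with protease inhibitors and the whole-cell extract separated by SDS-PAGE, then transferred to PVDF. Blots blocked in 5% skim milk/TTBS and probed with anti-cdc2, cdk2 or cleaved caspase-3 antibodies (1:1000). β-actin (1:5000) served as loading control. Detection by HRP secondary antibody and ECL.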

[2] = Cell cycle arrest in human HeLaS3 cells assessed as increase in cdc2 protein level at 5 times IC50 by Western blot method; format: functional, cell-based; conditions: HeLa S3; method in brief: as §1
[3] = Cell cycle arrest in human HeLaS3 cells assessed as accumulation at G1 phase at 5 uM after 24 hrs by flow cytometry; format: functional, cell-based; conditions: HeLa S3
Method in brief: (§2)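 HeLa S-3 cells exposed for 6, 12 or 24 h. Cells washed twice in ice-cold PBS, fixed in ice-cold 70% ethanol, and resuspended with 0.1 mg/ml RNase. Stained with […] PI and analysed by flow cytometry. Phase distribution (sub-G1, G1, S, G2/M) is reported as percentage of cells. Controls were untreated.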

[4] = Cell cycle arrest in human HeLaS3 cells assessed as accumulation at G1 phase at 5 uM after 12 hrs by flow cytometry; format: functional, cell-based; conditions: HeLa S3; method in brief: as §2
[5] = Cell cycle arrest in human HeLaS3 cells assessed as accumulation at S phase at 5 uM after 24 hrs by flow cytometry; format: functional, cell-based; conditions: HeLa S3; method in brief: as §2
HeLa S3 [6] = test: Induction of apoptosis in human HeLaS3 cells assessed as appearance of fragmented nuclei at 5 times IC50 after 48 hrs by Hoechst staining; format: functional, cell-based
Method in brief: (§3)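 Stained with Hoechst 33342 (1 µg/ml) for 40 min at 37 °C. Nuclei were examined by confocal laser microscopy, and apoptosis was scored from chromatin condensation and fragmented nuclei.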

[7] = Cell cycle arrest in human HeLaS3 cells assessed as accumulation at G2/M phase at 5 uM after 12 hrs by flow cytometry; format: functional, cell-based; conditions: HeLa S3; method in brief: as §2
[8] = Cell cycle arrest in human HeLaS3 cells assessed as accumulation at sub-G1 phase at 5 uM after 6 hrs by flow cytometry; format: functional, cell-based; conditions: HeLa S3; method in brief: as §2
[9] = Cell cycle arrest in human HeLaS3 cells assessed as accumulation at G2/M phase at 1 uM after 6 hrs by flow cytometry; format: functional, cell-based; conditions: HeLa S3; method in brief: as §2
[10] = Cell cycle arrest in human HeLaS3 cells assessed as accumulation at sub-G1 phase at 1 uM after 12 hrs by flow cytometry; format: functional, cell-based; conditions: HeLa S3; method in brief: as §2
[11] = Cell cycle arrest in human HeLaS3 cells assessed as accumulation at G2/M phase at 5 uM after 6 hrs by flow cytometry; format: functional, cell-based; conditions: HeLa S3; method in brief: as §2
[12] = Cell cycle arrest in human HeLaS3 cells assessed as accumulation at G2/M phase at 1 uM after 12 hrs by flow cytometry; format: functional, cell-based; conditions: HeLa S3; method in brief: as §2
[13] = Cell cycle arrest in human HeLaS3 cells assessed as accumulation at S phase at 1 uM after 12 hrs by flow cytometry; format: functional, cell-based; conditions: HeLa S3; method in brief: as §2
[14] = Cell cycle arrest in human HeLaS3 cells assessed as accumulation at G1 phase at 5 uM after 6 hrs by flow cytometry; format: functional, cell-based; conditions: HeLa S3; method in brief: as §2
[15] = Cell cycle arrest in human HeLaS3 cells assessed as accumulation at sub-G1 phase at 5 uM after 12 hrs by flow cytometry; format: functional, cell-based; conditions: HeLa S3; method in brief: as §2
[16] = Cell cycle arrest in human HeLaS3 cells assessed as accumulation at sub-G1 phase at 5 uM after 24 hrs by flow cytometry; format: functional, cell-based; conditions: HeLa S3; method in brief: as §2
[17] = Cell cycle arrest in human HeLaS3 cells assessed as accumulation at S phase at 5 uM after 6 hrs by flow cytometry; format: functional, cell-based; conditions: HeLa S3; method in brief: as §2
[18] = Cell cycle arrest in human HeLaS3 cells assessed as accumulation at G2/M phase at 1 uM after 24 hrs by flow cytometry; format: functional, cell-based; conditions: HeLa S3; method in brief: as §2
[19] = Cell cycle arrest in human HeLaS3 cells assessed as accumulation at G1 phase at 1 uM after 12 hrs by flow cytometry; format: functional, cell-based; conditions: HeLa S3; method in brief: as §2
[20] = Cell cycle arrest in human HeLaS3 cells assessed as accumulation at G2/M phase at 5 uM after 24 hrs by flow cytometry; format: functional, cell-based; conditions: HeLa S3; method in brief: as §2
[21] = Cell cycle arrest in human HeLaS3 cells assessed as accumulation at sub-G1 phase at 1 uM after 6 hrs by flow cytometry; format: functional, cell-based; conditions: HeLa S3; method in brief: as §2
[22] = Cell cycle arrest in human HeLaS3 cells assessed as accumulation at S phase at 1 uM after 24 hrs by flow cytometry; format: functional, cell-based; conditions: HeLa S3; method in brief: as §2
[23] = Cell cycle arrest in human HeLaS3 cells assessed as effect on cdk2 protein level at 5 times IC50 by Western blot method; format: functional, cell-based; conditions: HeLa S3; method in brief: as §1
[24] = Cell cycle arrest in human HeLaS3 cells assessed as accumulation at S phase at 5 uM after 12 hrs by flow cytometry; format: functional, cell-based; conditions: HeLa S3; method in brief: as §2
HeLa S3 [25] = test: Induction of apoptosis in human HeLaS3 cells assessed as DNA fragmentation after 24 hrs by agarose gel electrophoresis; format: functional, cell-based
Method in brief: (§4)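 HeLa S-3 cells exposed for 12–48 h, then pellets lysed in 0.6% sarcosine, 20 mM Tris-HCl pH 7.4, 20 mM EDTA. Lysate treated with RNase A for 2 h at 50 °C, then proteinase K overnight at 50 °C. DNA extracted with phenol/chloroform, run on 2% agarose in TAE at 50 V, stained with ethidium bromide, and visualised under UV.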

[26] = Cell cycle arrest in human HeLaS3 cells assessed as accumulation at G1 phase at 1 uM after 24 hrs by flow cytometry; format: functional, cell-based; conditions: HeLa S3; method in brief: as §2
[27] = Cell cycle arrest in human HeLaS3 cells assessed as accumulation at sub-G1 phase at 1 uM after 24 hrs by flow cytometry; format: functional, cell-based; conditions: HeLa S3; method in brief: as §2
[28] = Cell cycle arrest in human HeLaS3 cells assessed as accumulation at S phase at 1 uM after 6 hrs by flow cytometry; format: functional, cell-based; conditions: HeLa S3; method in brief: as §2
HeLa S3 [29] = test: Induction of apoptosis in human HeLaS3 cells assessed as appearance of fragmented nuclei at 10 times IC50 after 48 hrs by Hoechst staining; format: functional, cell-based; method in brief: as §3
HeLa S3 [30] = test: Induction of apoptosis in human HeLaS3 cells assessed as DNA fragmentation after 48 hrs by agarose gel electrophoresis; format: functional, cell-based; method in brief: as §4
[31] = Cell cycle arrest in human HeLaS3 cells assessed as accumulation at G1 phase at 1 uM after 6 hrs by flow cytometry; format: functional, cell-based; conditions: HeLa S3; method in brief: as §2
[32] = Antitumor activity against human HeLaS3 cells after 24 to 72 hrs by MTT assay; format: functional, cell-based, HeLa S3
Method in brief: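 HeLa S-3 cells (MEM, 10% FBS, HEPES, NEAA, 2 mM L-glutamine, 5% CO2, 37 °C) seeded at 2 × 10⁴ cells/ml and cultured 3 h before exposure for 24–72 h at 37 °C. MTT (2 mg/ml) added for 4 h at 37 °C, formazan dissolved in DMSO, A540 read. Viability is expressed as % of control. IC50 is the concentration giving 50% growth inhibition, mean ± S.D. of four independent experiments run in triplicate.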

HeLa S3 [33] = test: Induction of apoptosis in human HeLaS3 cells assessed as DNA fragmentation upto 48 hrs by agarose gel electrophoresis; format: functional, cell-based; method in brief: as §4

Structure (SMILES)	Activity (HeLa S3 [1])	Activity [3]	Activity [4]	Activity [5]	Activity (HeLa S3 [6])	Activity [7]	Activity [8]	Activity [9]	Activity [10]	Activity [11]	Activity [12]	Activity [13]	Activity [14]	Activity [15]	Activity [16]	Activity [17]	Activity [18]	Activity [19]	Activity [20]	IC50 ([32]; Homo sapiens, HeLa S3)	other results
C[n+]1cc2[nH]c3ccccc3c2cc1NCc1ccccc1 [listing 1 of 2 here]	Active	4.4%	6.1%	3.6%	Active	78.5%	2.8%	46.1%	10.3%	50.5%	73.5%	8.7%	29.7%	3.2%	6.9%	13.8%	13.8%	7.8%	82.3%		Activity [2]: Active; Activity [21]: 4.7%; Activity [22]: 13.6%; Activity [23]: inactive; Activity [24]: 10%; Activity (HeLa S3 [25]): inactive; Activity [26]: 38.4%; Activity [27]: 34.6%; Activity [28]: 21.9%; Activity (HeLa S3 [29]): Active; Activity (HeLa S3 [30]): Active; Activity [31]: 31.5%
COC(=O)c1ccc(CNc2cc3c(cn2)[nH]c2ccccc23)cc1																				45 µM	
c1ccc2c(c1)[nH]c1cnccc12 [NORHARMANE]																				> 100 µM	
c1ccc(CCCNc2cc3c(cn2)[nH]c2ccccc23)cc1																				21 µM	
Oc1cccc(CNc2cc3c(cn2)[nH]c2ccccc23)c1	Active	15.8%	7.2%	6.8%	Active	76.7%	3.5%	36.3%	9.5%	52.9%	31.3%	10.7%	27.3%	5.9%	21.3%	14.1%	17.1%	48.8%	53.3%	0.92 µM	Activity [2]: Active; Activity [21]: 8.2%; Activity [22]: 17.4%; Activity [23]: inactive; Activity [24]: 8.9%; Activity (HeLa S3 [25]): Active; Activity [26]: 58.5%; Activity [27]: 7.5%; Activity [28]: 20%; Activity (HeLa S3 [29]): Active; Activity [31]: 36.2%
CC(C)CNc1cc2c(cn1)[nH]c1ccccc12																				13 µM	
c1ccc2c(c1)[nH]c1cnc(NCC3CCCCC3)cc12	inactive	29.7%	56.7%	13.8%	inactive	27.4%	2.6%	23.1%	2.5%	31.4%	28.9%	10.5%	51%	3%	2.8%	12.7%	15.7%	58.4%	50.5%	5.2 µM	Activity (HeLa S3 [33]): inactive; Activity [21]: 3.5%; Activity [22]: 14.7%; Activity [24]: 12.3%; Activity [26]: 68.2%; Activity [27]: 1.7%; Activity [28]: 19.7%; Activity (HeLa S3 [29]): Active; Activity [31]: 48.4%
C[n+]1cc2[nH]c3ccccc3c2cc1NCc1ccccc1 [listing 2 of 2 here]																					IC50 ([32]; hela s3): 0.54 µM
CC(C)(C)OC(=O)NCCOc1ccc(CNc2cc3c(cn2)[nH]c2ccccc23)cc1																				42 µM	

— ChEMBL document CHEMBL1667761, “3-benzylamino-β-carboline derivatives induce apoptosis through G2/M arrest in human carcinoma cells HeLa S-3” (Eur J Med Chem, 2011)
